Results reported in ChEMBL document CHEMBL2396538, “Synthesis and biological evaluation of a novel series of aryl S,N-ketene acetals as antileishmanial agents” (Bioorg Med Chem Lett, 2013).
The source made the active and inactive calls. The rule behind the calls is not given here.

Experiments:
[1] = (§1) Selectivity index, ratio of CC50 for african green monkey vero cells to IC50 for amastigote stage of Leishmania donovani infected in mouse J774A.1 cells; format: functional
In short: (§2)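 Selectivity index calculated as CC₅₀ (Vero cells, 72 h MTT) divided by IC₅₀ against intracellular amastigotes in luciferase-reporter J-774A.1 macrophage assay.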

[2] = Cytotoxicity against african green monkey vero cells assessed as cell viability after 72 hrs by MTT assay; format: cell-based; settings: chlorocebus sabaeus
In short: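 Exponentially growing Vero monkey kidney […] incubated with compounds for 72 h; viable cells detected with MTT (Mosmann method); CC₅₀ estimated.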

Leishmania donovani [3] = test: Antileishmanial activity against amastigote stage of Leishmania donovani infected in mouse J774A.1 cells assessed as parasite growth inhibition after 72 hrs by luciferase reporter gene assay; format: functional, organism-based; settings: J774.A1, 72 h
In short: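 Mouse macrophage J-774A.1 cells (4 × 10^3/100 µL) were seeded, then infected with luciferase-transfected L. donovani promastigotes (4 × 10^4/100 µL), which transformed into intracellular amastigotes. Compounds at 0.62–40 µM for 72 h in CO₂ incubator. Medium replaced with PBS plus Steady-Glo; luminescence read. Growth inhibition versus untreated controls; IC₅₀ derived.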

Leishmania donovani [4] = test: Antileishmanial activity against promastigote stage of Leishmania donovani assessed as parasite growth inhibition at 25 uM after 72 hrs by luciferase reporter gene assay relative to untreated control; format: functional; settings: for inhibition of growth at 25 µM: read-out: GI
In short: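 Luciferase-transfected L. donovani promastigotes (5 × 10^5/100 µL) exposed to compounds for 72 h. Suspension mixed 1:1 with Steady-Glo reagent; luminescence read as relative luminescence units. Inhibition calculated from luciferase activity of treated versus untreated parasites.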

Leishmania donovani [5] = test: Antileishmanial activity against amastigote stage of Leishmania donovani infected in golden hamster assessed as inhibition of parasite multiplication at 50 mg/kg, ip administered 5 days measured on day 7 by Giemsa staining assay relative to control; format: functional; settings: for inhibition in vivo at 50 mg/kg: route intraperitoneal
In short: (§3)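 Golden hamster L. donovani model; 50 mg/kg given ip for 5 days. Biopsies were taken on day 7 after the last dose, and amastigotes were counted by Giemsa staining. Percent inhibition was derived by comparing infection intensity in treated versus untreated animals and against the initial count in treated animals.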

Leishmania donovani [6] = test: Antileishmanial activity against amastigote stage of Leishmania donovani infected in golden hamster assessed as inhibition of parasite multiplication at 50 mg/kg, po administered 5 days measured on day 7 by Giemsa staining assay relative to control; format: functional
In short: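 L. donovani-infected hamsters received 50 mg/kg orally for 5 days. Post-treatment biopsy was on day 7 after the last dose, with Giemsa-stained amastigote counts. Percent inhibition came from comparing treated animals with untreated animals and with the treated animals' initial counts.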

[7] = Metabolic stability in hamster liver microsomes at 25 uM by HPLC analysis in absence of NADPH and presence of CYP suicidal inhibitor 1-ABZT; settings: cricetinae
Syrian golden hamster = test: Toxicity in golden hamster at 50 mg/kg, ip and po administered 5 days measured on day 7; format: organism-based, Mesocricetus auratus; set-up: dose 50 mg/kg, route oral; settings: in vivo, 120 h
Leishmania donovani [8] = test: Antileishmanial activity against Leishmania donovani infected in hamster assessed as inhibition of parasite multiplication relative to control; format: functional; in short: as §3
Vero = test: as §1; format: functional; in short: as §2

| Compound | Ratio CC50/IC50 [1] | CC50 at 72 h [2] [µM] | IC50 (Leishmania donovani [3]) [µM] | inhibition of growth at 25 µM (Leishmania donovani [4]) [%] | inhibition in vivo at 50 mg/kg (Leishmania donovani [5]) [%] | growth inhibition (GI) (Leishmania donovani [4]) | inhibition in vivo at 50 mg/kg (Leishmania donovani [6]) [%] | Stability [7] | Activity (Syrian golden hamster) | inhibition (Leishmania donovani [5]) | inhibition (INH) (Leishmania donovani [8]) [%] | Ratio CC50/IC50 (Vero) |
| --- | --- | --- | --- | --- | --- | --- | --- | --- | --- | --- | --- | --- |
| COc1cc(/C=C/C(=O)/C=C(\NC2CCCCC2)SC)cc(OC)c1OC | 7 | 22.7 | 3.5 | 98.9 | – | – | – | – | – | – | – | – |
| COc1ccc(N/C(=C\C(=O)/C=C/c2cc(OC)c(OC)c(OC)c2)SC)cc1 | 69 | 184 | 2.6 | 99.1 | 32 | – | – | – | – | – | – | – |
| NC[C@@H]1O[C@H](O[C@H]2[C@@H](O)[C@H](O[C@@H]3[C@@H](O)[C@H](N)C[C@H](N)[C@H]3O[C@H]3O[C@H](CO)[C@@H](O)[C@H](O)[C@H]3N)O[C@@H]2CO)[C@H](N)[C@@H](O)[C@@H]1O [PAROMOMYCIN] | 2 | 86.6 | 40.3 | – | 46 | inactive | – | – | – | – | – | – |
| COc1cc(/C=C/C(=O)/C=C(\Nc2ccccc2)SC)cc(OC)c1OC | 31 | 64.6 | 2.1 | 96.2 | 83 | – | 64 | Stable | Non-toxic | – | – | – |
| COc1cc(/C=C/C(=O)/C=C(\Nc2ccc(F)cc2)SC)cc(OC)c1OC | 36 | 43.4 | 1.2 | 97.9 | 72 | – | – | – | – | – | – | – |
| COc1cc(/C=C/C(=O)/C=C(\NCc2ccccc2)SC)cc(OC)c1OC | 36 | 71.5 | 2 | 98.6 | – | – | – | – | – | inactive | – | – |
| COc1cc(/C=C/C(=O)C=C(SC)SC)cc(OC)c1OC | – | – | – | – | – | – | – | – | – | – | 66 | – |
| Sodium stibogluconate | – | – | – | – | – | inactive | – | – | – | 89% | – | 7 |
| COc1cc(/C=C/C(=O)/C=C(\Nc2ccc(Cl)cc2)SC)cc(OC)c1OC | 36 | 57.9 | 1.6 | 98.7 | 21 | – | – | – | – | – | – | – |
